From ChEMBL document CHEMBL1130016 (J Med Chem, 1997) come the findings set out here.

The target of test [1] is Monoamine transporters; serotonin & dopamine (Rattus norvegicus) (UniProt P31652+P23977). Kind of test: Ratio of inhibitory activity against Serotonin Transporter compared to Dopamine Transporter. It counts as protein assay. In a few lines: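 Selectivity is expressed as SERT/DAT, the ratio of binding values from rat striatal membranes. SERT was labelled with [3H]citalopram and DAT with [3H]WIN 35,428. Binding was ended by filtration and counted by scintillation. Values come from three independent experiments, each run in triplicate.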
Chain of Monoamine transporters; serotonin & dopamine (Rattus norvegicus) (P23977 whole entry, looked up): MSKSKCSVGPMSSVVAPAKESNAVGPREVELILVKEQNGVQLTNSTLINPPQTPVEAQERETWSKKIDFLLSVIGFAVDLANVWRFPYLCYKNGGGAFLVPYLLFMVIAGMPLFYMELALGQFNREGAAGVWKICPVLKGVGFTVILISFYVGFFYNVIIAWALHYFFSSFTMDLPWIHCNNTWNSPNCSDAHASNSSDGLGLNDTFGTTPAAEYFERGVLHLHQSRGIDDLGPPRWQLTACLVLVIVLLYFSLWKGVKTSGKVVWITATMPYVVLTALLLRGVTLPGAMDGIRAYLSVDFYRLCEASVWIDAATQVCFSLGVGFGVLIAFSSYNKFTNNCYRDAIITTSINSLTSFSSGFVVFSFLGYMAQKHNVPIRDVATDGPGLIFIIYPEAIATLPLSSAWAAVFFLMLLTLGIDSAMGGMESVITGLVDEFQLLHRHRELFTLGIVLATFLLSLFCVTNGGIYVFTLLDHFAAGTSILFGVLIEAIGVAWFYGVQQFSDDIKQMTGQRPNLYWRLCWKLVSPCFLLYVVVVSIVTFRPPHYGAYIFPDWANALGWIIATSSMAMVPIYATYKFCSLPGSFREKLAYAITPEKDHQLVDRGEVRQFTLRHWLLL
Chain of Monoamine transporters; serotonin & dopamine (Rattus norvegicus) (P31652 whole entry, looked up): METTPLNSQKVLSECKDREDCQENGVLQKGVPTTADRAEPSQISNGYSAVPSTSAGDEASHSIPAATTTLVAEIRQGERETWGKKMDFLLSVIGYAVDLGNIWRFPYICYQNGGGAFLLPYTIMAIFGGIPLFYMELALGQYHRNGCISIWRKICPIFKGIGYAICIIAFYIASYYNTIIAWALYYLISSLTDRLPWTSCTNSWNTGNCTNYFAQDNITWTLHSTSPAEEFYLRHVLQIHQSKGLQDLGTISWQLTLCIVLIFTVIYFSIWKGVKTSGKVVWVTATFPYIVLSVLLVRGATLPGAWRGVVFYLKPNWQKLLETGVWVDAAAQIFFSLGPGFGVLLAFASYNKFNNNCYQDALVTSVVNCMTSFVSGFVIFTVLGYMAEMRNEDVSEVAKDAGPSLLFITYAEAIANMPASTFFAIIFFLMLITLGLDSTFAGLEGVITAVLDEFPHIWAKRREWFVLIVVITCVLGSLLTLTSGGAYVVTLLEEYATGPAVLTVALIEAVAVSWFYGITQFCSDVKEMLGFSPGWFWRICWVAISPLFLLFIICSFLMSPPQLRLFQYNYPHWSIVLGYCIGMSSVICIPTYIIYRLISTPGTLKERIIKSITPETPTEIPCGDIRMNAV

The target of test [2] is Sodium-dependent dopamine transporter (Rattus norvegicus, UniProt P23977). Kind of test: In vitro inhibition of [3H]WIN-35 428 binding to dopamine transporter on rat striatal membranes. In kind it is cell membranes, Membrane. In a few lines:
(§1)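 Compounds dissolved in 10% DMSO. Incubation ended by filtration, and filter-bound radioactivity was counted by liquid scintillation at about 35% efficiency for 3H. IC50 values were determined. Mean ± SEM of three independent experiments, each in triplicate.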

The target of test [3] is Sodium-dependent serotonin transporter (Rattus norvegicus, UniProt P31652). Briefly: In vitro inhibition of [3H]citalopram binding to serotonin transporter on rat striatal membranes. It counts as cell membranes, Membrane. In a few lines: as §1
Chain of Sodium-dependent serotonin transporter (P31652 whole entry): as the sequence (P31652 whole entry, looked up) above

Chain of Sodium-dependent dopamine transporter (P23977 whole entry): as the sequence (P23977 whole entry, looked up) above

A word on the IC50: it is the midpoint of a concentration-inhibition curve. Lower therefore signals inhibition by little substance. As for `c1ccc(C(OCCC2CCN(Cc3cccnc3)CC2)c2cccs2)cc1` (stereo unspecified), the Ratio in test [1] was determined as 15.9. Further, the half-maximal inhibitory concentration (IC50) in test [2] came out at 58.3 nM; in test [3] it was 927 nM.

`Fc1ccc(CN2CCC(CCOC(c3ccccc3)c3ccccc3)CC2)cc1Cl`: the Ratio in test [1] was 90. Further, the values for the IC50 in test [2] and in test [3] were 28.2 nM and 2530 nM, respectively.

On to `COc1ccc(CN2CCC(CCOC(c3ccccc3)c3ccccc3)CC2)cc1`, for which, in test [1], the Ratio was determined as 45. Also, the values for the IC50 in test [2] and in test [3] were 27.8 nM and 1240 nM, respectively.

On to `c1ccc(C(OCCC2CCN(Cc3cccs3)CC2)c2ccccc2)cc1`, for which the Ratio in test [1] is 21. Further, the IC50 in test [2] turned out to be 59.3 nM; in test [3], 1250 nM.

Regarding `Fc1ccc(CN2CCC(CCOC(c3ccccc3)c3ccc(Cl)cc3)CC2)cc1` (stereo unspecified), the Ratio in test [1] turned out to be 34.4. The 50% inhibitory concentration (IC50) stood at 52.4 nM in test [2] and 1810 nM in test [3].

`Clc1ccc(CN2CCC(CCOC(c3ccccc3)c3ccccc3)CC2)cc1Cl`: the Ratio in test [1] was 33.6. The concentration for half-maximal inhibition (IC50) in test [2] came out at 85.7 nM; in test [3], 2880 nM.

In the case of `Clc1ccc(CN2CCC(CCOC(c3ccccc3)c3ccccc3)CC2)cc1`, the Ratio in test [1] came out at 65.1. Besides, the IC50 in test [2] stood at 24.7 nM; in test [3], 1610 nM.

In the case of `c1ccc(C(OCCC2CCN(Cc3cccnc3)CC2)c2ccccc2)cc1`, the Ratio in test [1] is 13.9. In addition, the IC50 in test [2] was determined as 48.6 nM; in test [3], 680 nM.

Take `Nc1ccc(CN2CCC(CCOC(c3ccccc3)c3ccccc3)CC2)cc1`: the Ratio in test [1] worked out at 15.6. In addition, the IC50 in test [2] came out at 101 nM; in test [3], 1570 nM.

As for `Brc1ccc(CN2CCC(CCOC(c3ccccc3)c3ccccc3)CC2)cc1`, the Ratio in test [1] is 48. Further, the IC50 is 31.1 nM in test [2] and 1490 nM in test [3].

Regarding `Fc1ccc(CN2CCC(CCOC(c3ccccc3)c3ccc(F)cc3)CC2)cc1` (stereo unspecified), the Ratio in test [1] turned out to be 89. In addition, the half-inhibitory concentration (IC50) in test [2] came to 14 nM; in test [3], 1260 nM.

With `c1ccc(CN2CCC(CCOC(c3ccccc3)c3ccccc3)CC2)cc1`, in test [1], the Ratio worked out at 49.

For the compound `Fc1ccc(CN2CCC(CCOC(c3ccccc3)c3ccccc3)CC2)cc1`, the Ratio in test [1] worked out at 112. In test [3], this compound displayed a concentration for half-maximal inhibition (IC50) of 1920 nM.

Turning to `c1ccc(C(OCCC2CCN(Cc3cc4ccccc4s3)CC2)c2ccccc2)cc1`, in test [1], the Ratio turned out to be 8.9. Besides, the 50% inhibitory concentration (IC50) is 172 nM in test [2] and 1540 nM in test [3].

On to `O=[N+]([O-])c1ccc(CN2CCC(CCOC(c3ccccc3)c3ccccc3)CC2)cc1`, for which the Ratio in test [1] was found to be 108. The results for the IC50 in test [2] and in test [3] were 16.4 nM and 1770 nM, respectively.

For `Fc1ccc(CN2CCC(CCOC(c3ccccc3)c3cccs3)CC2)cc1` (stereo unspecified), in test [1], the Ratio was 100. Also, the half-inhibitory concentration (IC50) turned out to be 13.8 nM in test [2] and 1390 nM in test [3].

`Cc1ccc(CN2CCC(CCOC(c3ccccc3)c3ccccc3)CC2)cc1`: the Ratio in test [1] stood at 60.4. The IC50 in test [2] worked out at 23 nM; in test [3] it was 1390 nM.

On to `c1ccc(CN2CCC(CCOC(c3ccccc3)c3cccs3)CC2)cc1` (stereo unspecified), for which the Ratio in test [1] was 27. The results for the IC50 in test [2] and in test [3] were 27.2 nM and 741 nM, respectively.
